For one assay, the target named is T1, Renin (Homo sapiens, UniProt P00797).
T1 sequence (P00797 whole entry): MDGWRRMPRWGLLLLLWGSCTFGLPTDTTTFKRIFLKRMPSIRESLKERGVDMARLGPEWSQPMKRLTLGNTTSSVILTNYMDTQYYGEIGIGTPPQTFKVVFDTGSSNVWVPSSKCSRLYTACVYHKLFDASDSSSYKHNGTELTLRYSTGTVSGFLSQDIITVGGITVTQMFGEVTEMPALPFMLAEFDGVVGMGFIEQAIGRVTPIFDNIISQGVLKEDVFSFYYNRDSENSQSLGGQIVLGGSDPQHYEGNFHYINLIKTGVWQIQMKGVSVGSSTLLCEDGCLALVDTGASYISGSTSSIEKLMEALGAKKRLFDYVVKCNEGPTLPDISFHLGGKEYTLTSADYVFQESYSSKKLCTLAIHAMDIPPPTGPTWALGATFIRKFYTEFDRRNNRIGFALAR
In words: Inhibition of human renin. The essentials:
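Purified human renal renin, 0.24 mGu, with pure human angiotensinogen (0.21 μM) at 37 °C in 0.135 M maleate pH 6.0 containing 3 mM EDTA, 1.4 mM PMSF, 0.44% BSA and 1% DMSO (final). At least three inhibitor concentrations bracketing the IC50 preincubated with enzyme 5 min, then 10.0 min reaction stopped by freezing. Angiotensin I read by RIA; IC50 by regression of percent inhibition.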

Assay [1] concerns the target T2, Renin (Homo sapiens) (UniProt P00797).
T2 sequence (whole entry): T1 sequence (P00797 whole entry)
The assay is described as follows: Compound was evaluated for percent inhibition of renin at a concentration of 4E-7M at 5 min pre-incubation time. The procedure, abridged: (§1)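 Purified human renal renin with pure human angiotensinogen (0.21 μM final) in 0.135 M maleate buffer pH 6.0, 3 mM EDTA, 1.4 mM PMSF, 0.44% BSA, 1% DMSO. Inhibitor at one fixed concentration, preincubated with renin 5 or 60 min at 37 °C before substrate addition. Reaction then ran 10.0 min, stopped by freezing. Angiotensin I measured by radioimmunoassay; percent inhibition reported.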

Assay [2] deals with T2, Renin (Homo sapiens). In words: Compound was evaluated for percent inhibition of renin at a concentration of 4E-7M at 60 min pre-incubation time. The essentials: as §1
The target of assay [3] is T2, Renin (Homo sapiens). In words: Compound was evaluated for percent inhibition of renin at a concentration of 2.5*10e-8 M at 5 min pre-incubation time. The essentials:
as §1

The target of assay [4] is T2, Renin (Homo sapiens). The assay is described as follows: Compound was evaluated for percent inhibition of renin at a concentration of 2.5*10e-8 M at 60 min preincubation time. The essentials:
as §1

Assay [5] has as its target T2, Renin (Homo sapiens). In words: Compound was evaluated for percent inhibition of renin at a concentration of 1E-8M at 5 min pre-incubation time. The procedure, abridged:
as §1

Assay [6] deals with T2, Renin (Homo sapiens). The assay is described as follows: Compound was evaluated for percent inhibition of renin at a concentration of 1E-8M at 60 min pre-incubation time. The procedure, abridged: as §1
The target of assay [7] is T2, Renin (Homo sapiens). In words: Compound was evaluated for percent inhibition of renin at a concentration of 5e-8M at 5 min pre-incubation time. The procedure, abridged:
as §1

The target of assay [8] is T2, Renin (Homo sapiens). The assay is described as follows: Compound was evaluated for percent inhibition of renin at a concentration of 5e-8M at 60 min pre-incubation time. The procedure, abridged: as §1
Assay [9] addresses T2, Renin (Homo sapiens). The assay is described as follows: Compound was evaluated for percent inhibition of renin at a concentration of 5E-8 M at 60 min pre-incubation time. The essentials: as §1
For assay [10], the target named is T2, Renin (Homo sapiens). In words: Compound was evaluated for percent inhibition of renin at a concentration of 5E-8 M at 5 min pre-incubation time. The essentials: as §1

In the case of `CC(C)CCNC(=O)[C@](C)(O)C[C@H](O)[C@H](CC1CCCCC1)NC(=O)[C@H](Cc1c[nH]cn1)NC(=O)[C@H](Cc1ccccc1)NC(=O)OC(C)(C)C`, on Renin, the IC50 (usually the concentration that inhibits the measured activity by half) was 0.05 µM. Take `C=C(C[C@H](O)[C@H](CC1CCCCC1)NC(=O)[C@H](Cc1c[nH]cn1)NC(=O)[C@H](CO)NC(=O)OC(C)(C)C)C(=O)NCCC(C)C`: on Renin, the concentration for half-maximal inhibition (IC50) was 2 µM. As for `C=C(C[C@H](O)[C@H](CC1CCCCC1)NC(=O)[C@H](C)NC(=O)[C@H](Cc1ccccc1)NC(=O)OC(C)(C)C)C(=O)NCCN(C)C`, half-maximal inhibition against Renin (IC50) was put at 0.4 µM. For the molecule `C=C(C[C@H](O)[C@H](CC1CCCCC1)NC(=O)C(Cc1c[nH]cn1)NC(=O)C(C)(O)c1ccccc1)C(=O)NCCC(C)C` (stereo partly drawn), at Renin, the half-maximal inhibitory concentration (IC50) worked out at 0.1 µM. As for `C=C(C[C@H](O)[C@H](CC1CCCCC1)NC(=O)[C@H](C)NC(=O)[C@H](Cc1ccccc1)NC(=O)OC(C)(C)C)C(=O)NCC(C)(C)CN(C)C`, the midpoint of inhibition against Renin, the IC50, lay at 0.025 µM.

On to `C=C(C[C@H](O)[C@H](CC1CCCCC1)NC(=O)[C@H](Cc1c[nH]cn1)NC(=O)[C@H](Cc1ccccc1)NC(=O)OCC)C(=O)NCCC(C)C`, for which, on Renin, the 50% inhibitory concentration (IC50) worked out at 0.003 µM. The same measure, in the same setting: then `C=C(C[C@H](O)[C@H](CC1CCCCC1)NC(=O)[C@H](C)NC(=O)[C@H](Cc1ccccc1)NC(=O)OC(C)(C)C)C(=O)NCC(C)C`, with 0.01 µM. `C=C(C[C@H](O)[C@H](CC(C)C)NC(=O)[C@H](C)NC(=O)[C@H](Cc1ccccc1)NC(=O)OC(C)(C)C)C(=O)NCC(C)C`: the inhibition – broadly, the relative decrease from the control value, in per cent – at Renin (Homo sapiens) [1] came to 48%; against Renin (Homo sapiens) [2], 43%. In addition, it took 0.4 µM to reach half-maximal inhibition against Renin (IC50).

`CC(C)CNC(=O)[C@@](O)(CN)C[C@H](O)[C@H](CC1CCCCC1)NC(=O)[C@H](Cc1cnc[nH]1)NC(=O)[C@H](Cc1ccccc1)NC(=O)OC(C)(C)C` yielded a 50% inhibitory concentration (IC50) on Renin of 0.035 µM. As for `CC(C)CCNC(=O)C1(C[C@H](O)[C@H](CC2CCCCC2)NC(=O)[C@H](C)NC(=O)[C@H](Cc2ccccc2)NC(=O)OC(C)(C)C)CO1` (stereo partly drawn), the values for the inhibition on Renin (Homo sapiens) [3] and at Renin (Homo sapiens) [4] were 66% and 61%, respectively. This molecule also showed an IC50 against Renin of 0.025 µM. On to `C=C(C[C@H](O)[C@H](CC1CCCCC1)NC(=O)[C@H](C)NC(=O)[C@H](Cc1ccccc1)NC(=O)OC(C)(C)C)C(=O)NCCC(C)C`, for which the inhibition was 38% on Renin (Homo sapiens) [5] and 31% against Renin (Homo sapiens) [6]. Moreover, the IC50 on Renin was determined as 0.01 µM. Turning to `CC(C)CNC(=O)[C@](O)(CN)C[C@H](O)[C@H](CC1CCCCC1)NC(=O)[C@H](Cc1c[nH]cn1)NC(=O)[C@H](Cc1ccccc1)NC(=O)OC(C)(C)C`, the IC50 against Renin was 0.015 µM. Regarding `C=C(C[C@H](O)[C@H](CC1CCCCC1)NC(=O)[C@H](C)NC(=O)[C@H](Cc1ccccc1)NC(=O)OC(C)(C)C)C(=O)NC`, the inhibition against Renin (Homo sapiens) [7] came to 44%; against Renin (Homo sapiens) [8], 37%. The same molecule displayed an IC50 at Renin of 0.05 µM.

Regarding `C=C(C[C@H](O)[C@H](CC1CCCCC1)NC(=O)[C@H](C)NC(=O)[C@H](Cc1ccccc1)NC(=O)OC(C)(C)C)C(=O)NCC1CCCCC1`, the inhibition at Renin (Homo sapiens) [9] was 53%; against Renin (Homo sapiens) [10] it was 49%. The molecule also gave an IC50 on Renin of 0.05 µM.

In the case of `CC(C)CNC(=O)[C@@](O)(CCl)C[C@H](O)[C@H](CC1CCCCC1)NC(=O)[C@H](Cc1c[nH]cn1)NC(=O)[C@H](Cc1ccccc1)NC(=O)OC(C)(C)C`, half-maximal inhibition at Renin (IC50) required 0.02 µM.

Molecule `C=C(C[C@H](O)[C@H](CC1CCCCC1)NC(=O)[C@H](Cc1c[nH]cn1)NC(=O)[C@H](Cc1ccccc1)NC(=O)OC(C)(C)C)C(=O)NCC(C)C` came in with an IC50 at Renin of 0.002 µM. On Renin, `CC(C)CNC(=O)[C@](O)(CN=[N+]=[N-])C[C@H](O)[C@H](CC1CCCCC1)NC(=O)[C@H](Cc1cnc[nH]1)NC(=O)[C@H](Cc1ccccc1)NC(=O)OC(C)(C)C` gave an IC50 of 0.001 µM. The same measure, in the same setting: as for `C=C(C[C@H](O)[C@H](CC1CCCCC1)NC(=O)[C@H](Cc1c[nH]cn1)NC(=O)[C@H](Cc1ccccc1)NC(=O)OC(C)(C)C)C(=O)NCC(C)(C)CN(C)C`, the figure is 0.005 µM; as for `C=C(C[C@H](O)[C@H](CC1CCCCC1)NC(=O)[C@H](Cc1c[nH]cn1)NC(=O)[C@H](Cc1ccccc1)NC(=O)OC(C)(C)C)C(=O)NCCC(C)C`, 0.0015 µM.

As for `CC(C)CNC(=O)[C@](O)(CCl)C[C@H](O)[C@H](CC1CCCCC1)NC(=O)[C@H](Cc1cnc[nH]1)NC(=O)[C@H](Cc1ccccc1)NC(=O)OC(C)(C)C`, on Renin, the IC50 was determined as 0.0008 µM. Take `CC(C)CNC(=O)[C@@](O)(CN=[N+]=[N-])C[C@H](O)[C@H](CC1CCCCC1)NC(=O)[C@H](Cc1cnc[nH]1)NC(=O)[C@H](Cc1ccccc1)NC(=O)OC(C)(C)C`: at Renin, the half-maximal inhibitory concentration (IC50) turned out to be 0.02 µM.

Consider `C=C(C[C@H](O)[C@H](CC1CCCCC1)NC(=O)[C@H](CC(C)C)NC(=O)[C@H](Cc1ccccc1)NC(=O)OCC)C(=O)NCC(C)C`, for which the concentration for half-maximal inhibition (IC50) on Renin was found to be 0.005 µM. At Renin, `CC(C)CCNC(=O)[C@@](C)(O)C[C@H](O)[C@H](CC1CCCCC1)NC(=O)[C@H](Cc1c[nH]cn1)NC(=O)[C@H](Cc1ccccc1)NC(=O)OC(C)(C)C` displayed a 50% inhibitory concentration (IC50) of 0.0055 µM. For `C=C(C[C@H](O)[C@H](CC1CCCCC1)NC(=O)[C@H](CC(C)C)NC(=O)[C@H](Cc1ccccc1)NC(=O)OC(C)(C)C)C(=O)NCCC(C)C`, at Renin, the midpoint of inhibition, the IC50, lay at 0.004 µM. Same read-out and setting: as for `CNC(=O)C1(C[C@H](O)[C@H](CC2CCCCC2)NC(=O)[C@H](C)NC(=O)[C@H](Cc2ccccc2)NC(=O)OC(C)(C)C)CO1` (stereo partly drawn), the figure is 0.04 µM; as for `C=C(C[C@H](O)[C@H](CC1CCCCC1)NC(=O)[C@H](Cc1c[nH]cn1)NC(=O)[C@H](Cc1ccccc1)NC(C)=O)C(=O)NCCC(C)C`, 0.004 µM; as for `C=C(C[C@H](O)[C@H](CC(C)C)NC(=O)[C@H](C)NC(=O)[C@H](Cc1ccccc1)NC(=O)OC(C)(C)C)C(=O)NCCC(C)C`, 0.2 µM. The same measure, in the same setting: as for `C=C(C[C@H](O)[C@H](CC1CCCCC1)NC(=O)[C@H](C)NC(=O)[C@H](Cc1ccccc1)NC(=O)OC(C)(C)C)C(=O)NCCc1ccccc1`, the figure is 0.15 µM; as for `C=C(C[C@H](O)[C@H](CC1CCCCC1)NC(=O)[C@H](Cc1c[nH]cn1)NC(=O)[C@H](Cc1ccccc1)NC(=O)CC(C)(C)C)C(=O)NC`, 0.002 µM; as for `C=C(C[C@H](O)[C@H](CC1CCCCC1)NC(=O)[C@H](CC(C)C)NC(=O)[C@H](Cc1ccccc1)NC(=O)OCC)C(=O)NCC(C)(C)CN(C)C`, 0.01 µM.

On Renin, `CC(C)CNC(=O)[C@](O)(CC(C)C)C[C@H](O)[C@H](CC1CCCCC1)NC(=O)[C@H](Cc1c[nH]cn1)NC(=O)[C@H](Cc1ccccc1)NC(=O)OC(C)(C)C` displayed an IC50 of 0.03 µM. Same read-out and setting: then `C=C(C[C@H](O)[C@H](CC1CCCCC1)NC(=O)[C@H](Cc1ccccc1)NC(=O)[C@H](Cc1ccccc1)NC(=O)OC(C)(C)C)C(=O)NCC(C)(C)CN(C)C`, with 0.0085 µM; and `C=C(C[C@H](O)[C@H](CC(C)C)NC(=O)[C@H](C)NC(=O)[C@H](Cc1ccccc1)NC(=O)OC(C)(C)C)C(=O)N[C@H](O)CC(C)C`, with 6 µM.

The values are drawn from ChEMBL document CHEMBL1123892, “Renin inhibitors based on novel dipeptide analogues. Incorporation of the dehydrohydroxyethylene isostere at the scissile bond” (J Med Chem, 1987).
